Experimental data: publication PMC3712647 (European journal of medicinal chemistry, 2013)
Read-outs that look alike come from different tables or passages of the source.

How the values were obtained:
[1] = test system: Breast; experiment: cells; type: cell-based; settings: Homo sapiens, 48 h, read-out: TGI Breast
[2] = test system: full NCI 60 cell panel; experiment: NCI 60 five-concentration screen, panel mean; type: cell-based; settings: Homo sapiens, 48 h; for IC (TGI): read-out: TGI MG-MID; for GI50: read-out: GI50 MG-MID; for CC50: read-out: LC50 MG-MID
[3] = test system: Leukemia; experiment: cells; type: cell-based; settings: Homo sapiens, 48 h, read-out: TGI Leukemia
[4] = test system: Melanoma; experiment: NCI 60 five-concentration screen, melanoma subpanel; type: cell-based; settings: Homo sapiens, 48 h, read-out: TGI Melanoma
[5] = test system: Nox4 in B1647 cells; experiment: Intracellular ROS level; type: cell-based, human; settings: 30 min treatment at 5 or 10 µM
Procedure, shortened: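 Human AML B1647 cells grown in IMDM with 5% human serum (37 °C, 5% CO₂) were treated 30 min with test compound in DMSO. Cells (1 × 10⁶/mL) were washed twice in PBS and loaded with 5 µM DCFH-DA for 20 min at 37 °C. Oxidized DCF fluorescence was read in a multiwell plate reader.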

[6] = test system: Nox4 in B1647 cells; experiment: Intracellular ROS after Nox2 silencing in B1647 cells; type: cell-based, human; settings: siRNA against Nox2, 50 nM
[7] = test system: Nox4; experiment: Nox4 expression by Western blotting in B1647 cells; type: cell-based, human; settings: 24 h treatment; 10 µM
Procedure, shortened: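 B1647 cells were treated 24 h, then lysed 15 min on ice (1% Igepal, 150 mM NaCl, 50 mM Tris–HCl, 5 mM EDTA, protease inhibitors, orthovanadate, pH 8.0). 40 µg protein/lane ran on 10% SDS-PAGE and was transferred to nitrocellulose (100 V, 90 min). Blots were blocked in 5% milk in TBS/Tween, probed overnight at 4 °C with anti-Nox4 and anti-β-tubulin, then HRP secondaries, with luminol detection.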

[8] = test system: Ovarian; experiment: cells; type: cell-based; settings: Homo sapiens, 48 h, read-out: TGI Ovarian
[9] = test system: Renal; experiment: NCI 60 five-concentration screen, renal subpanel; type: cell-based; settings: Homo sapiens, 48 h, read-out: TGI Renal
[10] = test system: NSCLC; experiment: NCI 60 five-concentration screen, NSCLC subpanel; type: cell-based; settings: Homo sapiens, 48 h, read-out: TGI NSCLC
[11] = test system: Colon; experiment: NCI 60 five-concentration screen, colon subpanel; type: cell-based; settings: Homo sapiens, 48 h, read-out: TGI Colon
[12] = test system: CNS; experiment: cells; type: cell-based; settings: Homo sapiens, 48 h, read-out: TGI CNS
[13] = test system: Prostate; experiment: cells; type: cell-based; settings: Homo sapiens, 48 h, read-out: TGI Prostate
[14] = test system: cells; experiment: Cell cycle effect; type: cell-based; settings: data not presented
[15] = test system: full NCI 60 cell panel; experiment: NCI 60 Cell One-Dose Screen; type: cell-based

Row | Compound | IC (TGI) [1] [µM] | IC (TGI) [2] [µM] | IC (TGI) [3] [µM] | IC (TGI) [4] [µM] | GI50 [2] [µM] | IC (TGI) [9] [µM] | CC50 [2] [µM] | IC (TGI) [11] [µM] | IC (TGI) [12] [µM] | further results
1 | COc1ccc(OC)c2c1NC(=O)/C2=C\c1cc(OC)c(OC)c(OC)c1 [Compound 3] | 19 | 19.5 | – | – | – | – | – | – | – | –
2 | COc1cc(/C=C2\C(=O)Nc3ccc(Br)cc32)cc(OC)c1OC [Compound 5] | – | 67.6 | 49 | 76 | 7.9 | – | – | – | – | ROS generation [5]: partially inhibited; ROS production in Nox2 silenced cells vs scrambled cells [6]: inhibited ROS production to the same extent; Nox4 expression [7]: downregulate Nox4 expression
3 | COc1cc(/C=C2\C(=O)Nc3ccc(N(C)C)cc32)cc(OC)c1OC [Compound 6] | – | 32.4 | 9.3 | – | 2.8 | 49 | 89.1 | – | – | IC (TGI) [8]: 32.4 µM
4 | COc1cc(/C=C2/C(=O)Nc3cc(C)c(O)cc32)cc(OC)c1OC [Compound 7] | – | 20.9 | 8.7 | – | 4.3 | – | 69.2 | – | – | ROS generation [5]: partially inhibited; ROS production in Nox2 silenced cells vs scrambled cells [6]: inhibited ROS production to the same extent; Nox4 expression [7]: downregulate Nox4 expression
5 | COc1cc(/C=C2\C(=O)Nc3cc(Cl)ccc32)cc(OC)c1OC [Compound 8] | 4.1 | 5.4 | 3.6 | 6.8 | 1.3 | 4.9 | 24 | 5.4 | 5 | IC (TGI) [10]: 8.3 µM; IC (TGI) [8]: 5.4 µM; IC (TGI) [13]: 5.4 µM; proportion of cells in G2/M [14]: increased proportion of cells in G2/M
6 | COc1cc(/C=C2\C(=O)Nc3cc(OC(F)(F)F)ccc32)cc(OC)c1OC [Compound 9] | 8.7 | 12.3 | – | – | 2.7 | – | – | – | 7.4 | –
7 | COc1cc(/C=C2/C(=O)N(C)c3ccc(O)cc32)cc(OC)c1OC [Compound 10] | – | 17.4 | 8.3 | – | 4.4 | – | – | – | 17.4 | IC (TGI) [13]: 6.3 µM
8 | COc1ccc2c(c1)/C(=C\c1cc(OC)c(OC)c(OC)c1)C(=O)N2C [Compound 11] | 21.9 | 21.9 | 7.6 | 21.9 | – | 24 | 89.1 | – | – | –
9 | COc1cc(/C=C2\C(=O)N(C)c3ccc(Cl)cc32)cc(OC)c1OC [Compound 12] | – | 21.4 | – | 21.4 | 4.5 | 24 | – | – | – | –
10 | COc1cc(/C=C2\C(=O)N(Cc3ccc(Cl)cc3)c3ccccc32)cc(OC)c1OC [Compound 13] | – | 10.7 | 4.9 | 8.9 | 2.6 | 10.7 | 41.7 | 5.9 | – | IC (TGI) [13]: 7.6 µM
11 | COc1ccc(CN2C(=O)/C(=C\c3cc(OC)c(OC)c(OC)c3)c3ccccc32)cc1 [Compound 14] | – | 9.3 | – | 4.5 | 2.1 | 9.1 | 35.5 | 3.6 | – | IC (TGI) [10]: 9.3 µM
12 | COc1ccc(CN2C(=O)/C(=C/c3cc(OC)c(OC)c(OC)c3)c3cc(OC)ccc32)cc1 [Compound 15] | – | 8.9 | – | 5.7 | – | 8.9 | 34.7 | 3.8 | 7.4 | IC (TGI) [8]: 8.9 µM
13 | COc1ccc2c(c1)C(=Nc1cc(OC)c(OC)c(OC)c1)C(=O)N2 [Compound 18] | – | – | – | – | – | – | – | – | – | cytotoxic activity in the preliminary one-dose test [15]: lack of cytotoxic activity
14 | COc1cc(/N=C2\C(=O)N(Cc3ccccc3)c3ccccc32)cc(OC)c1OC [Compound 19] | – | – | – | – | – | – | – | – | – | growth inhibition in the one-dose screen ([15]; RXF 393, CCRF-CEM, RPMI-8226 and HOP-92 cells, 10^−5 M, data not shown): growth inhibition; cytotoxic activity in the preliminary one-dose test ([15]; single concentration 10^−5 M, 48 h incubation): lack of cytotoxic activity
15 | CC[C@]1(O)C[C@H]2CN(CCc3c([nH]c4ccccc34)[C@@](C(=O)OC)(c3cc4c(cc3OC)N(C=O)[C@H]3[C@@](O)(C(=O)OC)[C@H](OC(C)=O)[C@]5(CC)C=CCN6CC[C@]43[C@@H]65)C2)C1 [Vincristine, reference compound] | 7.9 | 10 | 15.8 | 7.9 | – | 19.9 | – | 4 | 6.3 | IC (TGI) [10]: 15.8 µM; IC (TGI) [8]: 19.9 µM; IC (TGI) [13]: 6.3 µM
